Assay results: ChEMBL document CHEMBL1921745, “CCR2 receptor antagonists: optimization of biaryl sulfonamides to increase activity in whole blood” (Bioorg Med Chem Lett, 2011)

How the values were obtained:
[1] = target: T1, C-C chemokine receptor type 2 (Homo sapiens, UniProt P41597); assay: Antagonist activity at CCR2 receptor in human whole blood assessed as inhibition of MCP-1 induced monocyte shape change pretreated for 15 mins before MCP-1 challenge measured after 5 mins by flow cytometry; assay type: functional, tissue-based; details: read-out: pA2 (converted)
Summary of the method: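 Fresh blood from healthy human donors, preincubated 15 minutes with antagonist, then stimulated 5 minutes with a range of MCP-1 concentrations. Samples fixed rapidly and analysed by flow cytometry for increase in monocyte side scatter, plotted against MCP-1 concentration. pA2 derived by comparison with the MCP-1 dose response in vehicle-treated blood.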
Target sequence in this assay (P41597 whole entry): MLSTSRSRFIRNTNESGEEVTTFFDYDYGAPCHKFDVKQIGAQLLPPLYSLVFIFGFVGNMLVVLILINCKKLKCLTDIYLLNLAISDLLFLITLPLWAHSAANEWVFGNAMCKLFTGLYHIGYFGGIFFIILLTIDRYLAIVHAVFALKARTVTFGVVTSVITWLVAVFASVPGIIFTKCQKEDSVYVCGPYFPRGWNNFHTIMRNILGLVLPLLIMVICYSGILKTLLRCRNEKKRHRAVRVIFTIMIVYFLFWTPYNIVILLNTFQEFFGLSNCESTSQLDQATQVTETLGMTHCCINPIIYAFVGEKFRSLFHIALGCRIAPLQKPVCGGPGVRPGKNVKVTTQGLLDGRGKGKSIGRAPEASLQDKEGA

[2] = target: T1, C-C chemokine receptor type 2; assay: Antagonist activity at human CCR2 receptor expressed in CHO cells assessed as inhibition of MCP1-induced [35S]-GTPgammaS binding after 3 hrs; assay type: functional, cell-based
Target sequence in this assay (P41597 whole entry): as above

[3] = target: T1, C-C chemokine receptor type 2; assay: Antagonist activity at human CCR2 receptor expressed in CHO cells assessed as inhibition of MCP1-induced [35S]-GTPgammaS binding after 3 hrs in presence of 5% human serum albumin; assay type: functional, cell-based
Summary of the method: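 GTPγS functional assay at CCR2 run side by side with the HSA-free primary assay. HSA present at 0.2% w/v, described as 5% of physiological concentration.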
Target sequence in this assay (P41597 whole entry): as above

[4] = target: T1, C-C chemokine receptor type 2; assay: Ratio of IC50 for human CCR2 receptor in presence of 5% human serum to IC50 for human CCR2 receptor
Target sequence in this assay (P41597 whole entry, looked up): as the sequence (P41597 whole entry) above

[5] = Clearance in rat at 1 mg/kg, iv and 1.5 mg/kg, po; assay type: ADME, organism-based; details: in vivo
[6] = target: Voltage-gated inwardly rectifying potassium channel KCNH2 (Homo sapiens, UniProt Q12809); assay: Inhibition of human ERG
[7] = Oral bioavailability in rat at 1.5 mg/kg; assay type: ADME, organism-based; details: in vivo
[8] = target: T2, C-C chemokine receptor type 1 (Homo sapiens, UniProt P32246); assay: Antagonist activity at CCR1; assay type: functional
T2 sequence (P32246 whole entry): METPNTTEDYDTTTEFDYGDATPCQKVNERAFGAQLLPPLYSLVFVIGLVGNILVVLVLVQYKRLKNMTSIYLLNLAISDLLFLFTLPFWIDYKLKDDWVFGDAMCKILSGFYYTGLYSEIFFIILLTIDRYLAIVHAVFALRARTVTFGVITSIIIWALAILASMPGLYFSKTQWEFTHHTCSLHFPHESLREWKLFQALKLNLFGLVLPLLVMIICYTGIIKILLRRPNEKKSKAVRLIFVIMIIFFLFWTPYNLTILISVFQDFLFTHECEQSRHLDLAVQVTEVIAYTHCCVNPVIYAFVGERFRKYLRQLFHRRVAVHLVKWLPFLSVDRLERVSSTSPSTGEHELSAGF

[9] = Cmax in satellite C57BL/6 mouse at 40 mg/kg, po; assay type: ADME, organism-based; parameters: dose 40 mg/kg, route oral; details: in vivo
Summary of the method: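 Female C57Bl/6 satellite mice from the peritonitis study were given 40 mg/kg orally, with blood levels followed over about 7 hours.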

[10] = Volume of distribution at steady state in rat at 1 mg/kg, iv and 1.5 mg/kg, po; assay type: ADME, organism-based; details: in vivo, read-out: Vdss
Mus musculus = assay: Reduction of monocyte recruitment in CCR2 deficient C57BL/6 mouse thioglycolate-induced peritonitis model at 40 mg/kg, po administered 3 hrs before thioglycolate challenge relative to control; assay type: functional; parameters: scale not given: the % may be the effect or the level left; details: in the assay text read “humanized CCR2 knock-in” for “CCR2 deficient”
Summary of the method: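 Thioglycolate-induced peritonitis model in humanized CCR2 knock-in mice. Antagonist given orally at 40 mg/kg and monocyte recruitment compared with a vehicle group.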

[11] = Cmax in rat at 1 mg/kg, iv and 1.5 mg/kg, po; assay type: ADME, organism-based; details: in vivo
[12] = Half life in rat at 1 mg/kg, iv and 1.5 mg/kg, po; assay type: ADME, organism-based; details: in vivo
[13] = Lipophilicity, log D of the compound; assay type: physicochemical; details: octanol/water
[14] = target: T3, C-C chemokine receptor type 4 (Homo sapiens, UniProt P51679); assay: Antagonist activity at CCR4; assay type: functional
T3 sequence (P51679 whole entry): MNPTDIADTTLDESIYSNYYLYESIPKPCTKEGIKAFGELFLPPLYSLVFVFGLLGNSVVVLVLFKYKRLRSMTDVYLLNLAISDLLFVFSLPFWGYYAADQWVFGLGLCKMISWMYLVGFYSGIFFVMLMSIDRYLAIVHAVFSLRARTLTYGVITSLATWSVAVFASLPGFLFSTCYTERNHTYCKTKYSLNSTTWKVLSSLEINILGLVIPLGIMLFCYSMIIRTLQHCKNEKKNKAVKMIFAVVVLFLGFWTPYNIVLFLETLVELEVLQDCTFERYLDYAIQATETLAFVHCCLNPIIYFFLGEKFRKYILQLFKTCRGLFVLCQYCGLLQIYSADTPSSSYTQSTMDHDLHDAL

[15] = Volume of distribution at steady state in rat at 1 mg/kg, iv and 2 mg/kg, po; assay type: ADME, organism-based; details: in vivo, read-out: Vdss
[16] = Oral bioavailability in rat at 2 mg/kg; assay type: ADME, organism-based; details: in vivo
[17] = Clearance in rat at 1 mg/kg, iv and 2 mg/kg, po; assay type: ADME, organism-based; details: in vivo
[18] = Half life in rat at 1 mg/kg, iv and 2 mg/kg, po; assay type: ADME, organism-based; details: in vivo
[19] = Cmax in rat at 1 mg/kg, iv and 2 mg/kg, po; assay type: ADME, organism-based; details: in vivo

Voltage-gated inwardly rectifying potassium channel KCNH2, sequence (Q12809 whole entry): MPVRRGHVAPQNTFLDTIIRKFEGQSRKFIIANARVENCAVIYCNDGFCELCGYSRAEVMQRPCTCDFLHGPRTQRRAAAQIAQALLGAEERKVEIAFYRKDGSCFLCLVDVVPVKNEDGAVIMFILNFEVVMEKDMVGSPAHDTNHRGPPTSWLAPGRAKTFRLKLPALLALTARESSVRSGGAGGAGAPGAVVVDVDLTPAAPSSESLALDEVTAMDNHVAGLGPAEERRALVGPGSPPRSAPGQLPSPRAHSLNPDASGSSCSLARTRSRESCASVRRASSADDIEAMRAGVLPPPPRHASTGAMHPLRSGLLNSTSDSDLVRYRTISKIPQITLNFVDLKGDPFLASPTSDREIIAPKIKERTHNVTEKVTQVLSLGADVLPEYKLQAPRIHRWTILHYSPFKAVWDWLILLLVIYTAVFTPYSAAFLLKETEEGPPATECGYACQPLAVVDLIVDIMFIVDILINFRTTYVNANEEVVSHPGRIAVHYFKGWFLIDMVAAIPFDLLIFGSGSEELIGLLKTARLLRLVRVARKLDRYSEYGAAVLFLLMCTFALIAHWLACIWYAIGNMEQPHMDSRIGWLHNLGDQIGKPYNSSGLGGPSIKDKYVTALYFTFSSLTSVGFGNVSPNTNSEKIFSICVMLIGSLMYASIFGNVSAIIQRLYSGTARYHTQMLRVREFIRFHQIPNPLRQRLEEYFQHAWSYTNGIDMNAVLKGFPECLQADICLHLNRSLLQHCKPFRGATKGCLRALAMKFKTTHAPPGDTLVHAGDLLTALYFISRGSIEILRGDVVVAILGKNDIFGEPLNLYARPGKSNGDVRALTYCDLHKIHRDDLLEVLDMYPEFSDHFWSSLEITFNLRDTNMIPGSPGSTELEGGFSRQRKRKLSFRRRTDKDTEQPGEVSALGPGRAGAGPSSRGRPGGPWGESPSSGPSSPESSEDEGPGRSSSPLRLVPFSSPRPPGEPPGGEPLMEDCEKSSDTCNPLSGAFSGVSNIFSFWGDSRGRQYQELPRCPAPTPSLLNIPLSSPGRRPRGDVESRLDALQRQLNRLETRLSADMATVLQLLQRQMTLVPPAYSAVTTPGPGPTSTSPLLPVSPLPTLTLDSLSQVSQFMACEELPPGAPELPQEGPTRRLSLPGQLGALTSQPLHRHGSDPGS

SMILES	Kb [1] [nM]	Ki [2] [nM]	Ki [3] [nM]	fold change (FC) [4]	further results
O=C(NCCN1CCCCC1)c1ccc(Oc2ncc(Cl)cc2NS(=O)(=O)c2ccc(Cl)c(Cl)c2)cc1	1580	13	20	1.5	–
Cc1cc(Oc2ccc(C(=O)NCCN3CCCC3)cc2)c(NS(=O)(=O)c2ccc(Cl)c(C(F)(F)F)c2)cc1Cl	398	8	–	–	–
O=C(NCCN1CCCCC1)c1ccccc1Oc1ncc(Cl)cc1NS(=O)(=O)c1ccc(Cl)c(Cl)c1	–	794	1590	2	–
O=C(NCCN1CCNCC1)c1ccc(Oc2ncc(Cl)cc2NS(=O)(=O)c2ccc(Cl)c(Cl)c2)cc1	–	40	251	6	–
COc1cc(C(=O)NCCN2CCCC2)ccc1Oc1ccc(Cl)cc1NS(=O)(=O)c1ccc(Cl)c(C(F)(F)F)c1	251	6	–	–	clearance [5]: 17 mL/min/kg; IC50 [6]: 25100 nM; bioavailability [7]: 37%; IC50 [8]: > 25100 nM; Cmax [9]: 1970 ng/mL; Vd [10]: 2.7 L/kg; Activity (Mus musculus): 56%; Cmax [11]: 652 ng/mL; half-life [12]: 3.9 h; logD [13]: 2.3; IC50 [14]: > 10000 nM
O=C(NCCN1CCNCC1)c1cccc(Oc2ncc(Cl)cc2NS(=O)(=O)c2ccc(Cl)c(Cl)c2)c1	–	200	2510	13	–
O=C(NCCN1CCCCC1)c1cccc(Oc2ncc(Cl)cc2NS(=O)(=O)c2ccc(Cl)c(Cl)c2)c1	–	79	1260	16	–
O=C(NCCN1CCCCC1)c1ccc(Oc2ncc(Cl)cc2NS(=O)(=O)c2ccc(Cl)c(C(F)(F)F)c2)cc1	398	3	–	–	Vd [15]: 1.9 L/kg; IC50 [8]: > 25100 nM; Cmax [9]: 1520 ng/mL; bioavailability [16]: 10%; clearance [17]: 39 mL/min/kg; Activity (Mus musculus): 54%; logD [13]: 3.2; half-life [18]: 0.9 h; IC50 [14]: > 10000 nM; Cmax [19]: 624 ng/mL
Cc1cc(C(=O)NCCN2CCCC2)ccc1Oc1ccc(Cl)cc1NS(=O)(=O)c1ccc(Cl)c(C(F)(F)F)c1	501	8	–	–	–
O=C(NCCN1CCCC1)c1ccc(Oc2ncc(Cl)cc2NS(=O)(=O)c2ccc(Cl)c(Cl)c2)cc1	–	13	63	5	–
Cc1cc(C(=O)NCCN2CCCCC2)ccc1Oc1ccc(Cl)cc1NS(=O)(=O)c1ccc(Cl)c(C(F)(F)F)c1	2510	25	–	–	–
COc1cc(C(=O)NCCN2CCCCC2)ccc1Oc1ccc(Cl)cc1NS(=O)(=O)c1ccc(Cl)c(C(F)(F)F)c1	1000	25	–	–	–
O=C(NCCN1CCC(F)(F)C1)c1ccc(Oc2ccc(Cl)cc2NS(=O)(=O)c2ccc(Cl)c(C(F)(F)F)c2)cc1	3980	63	–	–	–
O=C(NCCN1CCCC1)c1ccc(Oc2ccc(Cl)cc2NS(=O)(=O)c2ccc(Cl)c(C(F)(F)F)c2)cc1	501	2	–	–	–
O=C(NCCN1CCCC1)c1ccccc1Oc1ncc(Cl)cc1NS(=O)(=O)c1ccc(Cl)c(Cl)c1	–	631	2510	4	–
O=C(NCCN1CCCCC1)c1ccc(Oc2ccc(Cl)cc2NS(=O)(=O)c2ccc(Cl)c(C(F)(F)F)c2)cc1	631	10	–	–	–
Cc1ncccc1Oc1ncc(Cl)cc1NS(=O)(=O)c1ccc(Cl)c(Cl)c1	–	–	1260	126	–
COc1cc(Oc2ccc(C(=O)NCCN3CCCC3)cc2)c(NS(=O)(=O)c2ccc(Cl)c(C(F)(F)F)c2)cc1Cl	398	4	–	–	–
COc1cc(Oc2ccc(C(=O)NCCN3CCCCC3)cc2)c(NS(=O)(=O)c2ccc(Cl)c(C(F)(F)F)c2)cc1Cl	398	10	–	–	–
O=C(NCCN1CCCCC1)c1ccc(Oc2ccc(Cl)cc2NS(=O)(=O)c2ccc(Cl)c(Cl)c2)cc1	3160	63	–	–	–
Cc1cc(Oc2ccc(C(=O)NCCN3CCCCC3)cc2)c(NS(=O)(=O)c2ccc(Cl)c(C(F)(F)F)c2)cc1Cl	1260	16	–	–	–
O=C(NCCN1CCCC1)c1cccc(Oc2ncc(Cl)cc2NS(=O)(=O)c2ccc(Cl)c(Cl)c2)c1	–	100	1000	10	–
